Measurements from ChEMBL document CHEMBL3751664, “Design, Synthesis, and Identification of Silicon Incorporated Oxazolidinone Antibiotics with Improved Brain Exposure” (ACS Med Chem Lett, 2015).
≈ marks a conversion by molar mass, not a printed value.

Legend:
Neisseria meningitidis [1] = assay: Antibacterial activity against clinical isolate Neisseria meningitidis 184 by microbroth dilution method; format: functional
Procedure, shortened: (§1)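 Minimum inhibitory concentration (MIC) read by broth microdilution and reported in μg/mL. The same microbroth screen was run on the broader panel of facultative bacteria.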

Brain [2] = assay: AUC (0 to infinity) in BALB/c mouse brain at 10 mg/kg, po by LC-MS/MS analysis; format: ADME, organism-based; parameters: dose 10 mg/kg, time infinity, route oral; conditions: in vivo
Procedure, shortened: (§2)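 Single oral 10 mg/kg dose, with 2 animals per group. Brain and plasma sampled; brain Cmax is reported as μg/g and brain AUC0-t and AUC0-inf as μg·h/g. Brain-to-plasma ratios are derived from AUC values, and also from Cmax.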

[3] = Metabolic stability in rat liver microsomes after 30 mins by LC-MS/MS analysis; format: ADME; conditions: read-out: Stability
Procedure, shortened: (§3)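 Compounds are incubated with liver microsomes for 30 min, and the result is expressed as % parent remaining (% metabolic stability).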

Neisseria meningitidis [4] = assay: Antibacterial activity against clinical isolate Neisseria meningitidis E-95 by microbroth dilution method; format: functional; procedure, shortened: as §1
Neisseria meningitidis [5] = assay: Antibacterial activity against clinical isolate Neisseria meningitidis 306 by microbroth dilution method; format: functional; procedure, shortened: as §1
Streptococcus pneumoniae [6] = assay: Antibacterial activity against linezolid-resistant Streptococcus pneumoniae 6303 by microbroth dilution method; format: functional
Procedure, shortened: (§4)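 MIC is determined by broth microdilution and expressed in μg/mL.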

[7] = Metabolic stability in mouse liver microsomes after 30 mins by LC-MS/MS analysis; format: ADME; conditions: read-out: Stability; procedure, shortened: as §3
[8] = Plasma protein binding in human; format: ADME, cell-free; conditions: read-out: PPB (converted)
Neisseria meningitidis [9] = assay: Antibacterial activity against clinical isolate Neisseria meningitidis M-1 by microbroth dilution method; format: functional; procedure, shortened: as §1
[10] = AUC (0 to infinity) in BALB/c mouse plasma at 10 mg/kg, po by LC-MS/MS analysis; format: ADME, organism-based; parameters: dose 10 mg/kg, time infinity, route oral; procedure, shortened: as §2
[11] = Metabolic stability in human liver microsomes after 30 mins by LC-MS/MS analysis; format: ADME; conditions: read-out: Stability; procedure, shortened: as §3
[12] = AUC (0 to t) in BALB/c mouse plasma at 10 mg/kg, po by LC-MS/MS analysis; format: ADME, organism-based; procedure, shortened: as §2
Brain [13] = assay: AUC (0 to t) in BALB/c mouse brain at 10 mg/kg, po by LC-MS/MS analysis; format: ADME, organism-based; conditions: in vivo; procedure, shortened: as §2
[14] = Cmax in BALB/c mouse brain at 10 mg/kg, po by LC-MS/MS analysis; format: ADME, organism-based; parameters: dose 10 mg/kg, route oral; procedure, shortened: as §2
[15] = Cmax in BALB/c mouse plasma at 10 mg/kg, po by LC-MS/MS analysis; format: ADME, organism-based; parameters: dose 10 mg/kg, route oral; procedure, shortened: as §2
Neisseria meningitidis [16] = assay: Antibacterial activity against clinical isolate Neisseria meningitidis E-63 by microbroth dilution method; format: functional; procedure, shortened: as §1
Plasma [17] = assay: Metabolic stability in rat plasma by LC-MS/MS analysis; format: ADME, cell-free
Procedure, shortened: (§5)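 Plasma stability is expressed as % compound remaining after incubation in plasma.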

Plasma [18] = assay: Metabolic stability in human plasma by LC-MS/MS analysis; format: ADME, cell-free; procedure, shortened: as §5
Streptococcus pneumoniae [19] = assay: Antibacterial activity against pencillin-resistant erm+ve Streptococcus pneumoniae ATCC 700904 by microbroth dilution method; format: functional; procedure, shortened: as §4
Streptococcus pneumoniae [20] = assay: Antibacterial activity against Streptococcus pneumoniae ATCC 49619 by microbroth dilution method; format: functional; procedure, shortened: as §4
[21] = Ratio of AUC (0 to infinity) in brain to plasma in BALB/c mouse at 10 mg/kg, po; format: ADME, organism-based; procedure, shortened: as §2
[22] = Ratio of AUC (0 to t) in brain to plasma in BALB/c mouse at 10 mg/kg, po; format: ADME, organism-based; procedure, shortened: as §2
[23] = Solubility of compound at pH 2.2 by HPLC analysis; format: physicochemical; conditions: buffer
Streptococcus pneumoniae [24] = assay: Antibacterial activity against Streptococcus pneumoniae ATCC 6303 by microbroth dilution method; format: functional; procedure, shortened: as §4
[25] = Solubility of compound at pH 4.5 by HPLC analysis; format: physicochemical; conditions: buffer
[26] = Solubility of compound at pH 10.2 by HPLC analysis; format: physicochemical; conditions: buffer
[27] = Solubility of compound at pH 7.4 by HPLC analysis; format: physicochemical; conditions: buffer
[28] = Ratio of Cmax in brain to plasma in BALB/c mouse at 10 mg/kg, po; format: ADME, organism-based; procedure, shortened: as §2
[29] = Solubility of compound at pH 1.2 by HPLC analysis; format: physicochemical; conditions: buffer

Structure (SMILES)	MIC (Neisseria meningitidis [1]) [µg/mL]	AUC (Brain [2]) [µg·h/g]	remaining at 0.5 h [3] [%]	MIC (Neisseria meningitidis [4]) [µg/mL]	MIC (Neisseria meningitidis [5]) [µg/mL]	MIC (Streptococcus pneumoniae [6]) [µg/mL]	remaining at 0.5 h [7] [%]	fraction unbound [8]	MIC (Neisseria meningitidis [9]) [µg/mL]	AUC(0-inf) [10] [ng·h/mL]	remaining at 0.5 h [11] [%]	AUC(0-t) [12] [ng·h/mL]	AUCt (Brain [13]) [µg·h/g]	Cmax [14] [ng/g]	Cmax [15] [ng/mL]	MIC (Neisseria meningitidis [16]) [µg/mL]	Stability (Plasma [17]) [%]	Stability (Plasma [18]) [%]	MIC (Streptococcus pneumoniae [19]) [µg/mL]	MIC (Streptococcus pneumoniae [20]) [µg/mL]	also measured
CC(=O)NC[C@H]1CN(c2ccc(N3CCOCC3)c(F)c2)C(=O)O1 [LINEZOLID]	8 (≈ 23.7 µM)	0.9	88.3	8 (≈ 23.7 µM)	8 (≈ 23.7 µM)	32 (≈ 94.9 µM)	100	0.74	8 (≈ 23.7 µM)	7700	100	7580	0.83	450	3650	8 (≈ 23.7 µM)	100	100			
CC(=O)NC[C@H]1CN(c2ccc(N3CC[Si](C)(C)CC3)c(F)c2)C(=O)O1	> 32	3.05	10.8	> 32	> 32	> 32	40.8	0.0567	> 32	1800	48.9	1780	3.01	1330	1050	32 (≈ 84.3 µM)	97.3	100	4 (≈ 10.5 µM)	8 (≈ 21.1 µM)	Kp [21]: 1.69; Kp [22]: 1.69; solubility [23]: 50 µM (≈ 19 µg/mL); MIC (Streptococcus pneumoniae [24]): 4 µg/mL (≈ 10.5 µM); solubility [25]: 41 µM (≈ 15.6 µg/mL); solubility [26]: 41 µM (≈ 15.6 µg/mL); solubility [27]: 40 µM (≈ 15.2 µg/mL); Kp [28]: 1.27; solubility [29]: 50 µM (≈ 19 µg/mL)
COC(=S)NC[C@H]1CN(c2ccc(N3CC[Si](C)(C)CC3)c(F)c2)C(=O)O1	32 (≈ 77.8 µM)	3.24	5.7	32 (≈ 77.8 µM)	32 (≈ 77.8 µM)	32 (≈ 77.8 µM)	15.2		32 (≈ 77.8 µM)	930	43	870	3.11	1470	370	32 (≈ 77.8 µM)	100	100	4 (≈ 9.72 µM)	4 (≈ 9.72 µM)	Kp [21]: 3.49; Kp [22]: 3.57; solubility [23]: 47 µM (≈ 19.3 µg/mL); MIC (Streptococcus pneumoniae [24]): 4 µg/mL (≈ 9.72 µM); solubility [25]: 9 µM (≈ 3.7 µg/mL); solubility [26]: 2 µM (≈ 0.823 µg/mL); solubility [27]: 2 µM (≈ 0.823 µg/mL); Kp [28]: 3.96; solubility [29]: 48 µM (≈ 19.8 µg/mL)
CC(=O)NC[C@H]1CN(c2cc(F)c(N3CC[Si](C)(C)CC3)c(F)c2)C(=O)O1	> 32	16.44	9.6	> 32	> 32	> 32	68.4	0.004	> 32	6210	69.8	5800	14.74	5580	2020	> 32	94.7	100	16 (≈ 40.3 µM)	16 (≈ 40.3 µM)	Kp [21]: 2.65; Kp [22]: 2.54; solubility [23]: 43 µM (≈ 17.1 µg/mL); MIC (Streptococcus pneumoniae [24]): 8 µg/mL (≈ 20.1 µM); solubility [25]: 20 µM (≈ 7.95 µg/mL); solubility [26]: 20 µM (≈ 7.95 µg/mL); solubility [27]: 17 µM (≈ 6.76 µg/mL); Kp [28]: 2.76; solubility [29]: 48 µM (≈ 19.1 µg/mL)
